Test [1] has as its target Tyrosine-protein kinase Lyn (Homo sapiens) (UniProt P07948). Kind of test: Inhibition of LYN (unknown origin) assessed as remaining activity at 1 uM by Kinome scan method relative to control.
Test [2] addresses Mitogen-activated protein kinase kinase kinase 10 (Homo sapiens) (UniProt Q02779). Kind of test: Inhibition of MLK2 (unknown origin) assessed as remaining activity at 1 uM by Kinome scan method relative to control.
Test [3] concerns the target Serine/threonine-protein kinase PAK 4 (Homo sapiens) (UniProt O96013). Kind of test: Inhibition of PAK4 (unknown origin) assessed as remaining activity at 1 uM by Kinome scan method relative to control.
The target in test [4] is Casein kinase I isoform gamma-3 (Homo sapiens) (UniProt Q9Y6M4). Nature of the test: Inhibition of CSNK1G3 (unknown origin) assessed as remaining activity at 1 uM by Kinome scan method relative to control. In a few lines: (§1)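 Active-site-dependent competition-binding profiling (KINOMEscan) at 1 μM against a 468-kinase panel; compound supplied from a 10 mM DMSO stock. Read-out is ctrl% = (test signal − positive control signal)/(negative control signal − positive control signal) × 100. DMSO is the negative control (100%) and a control compound the positive control (0%). Lower ctrl% means tighter binding.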
Sequence of Casein kinase I isoform gamma-3 (Homo sapiens) (Q9Y6M4 whole entry, looked up, canonical isoform): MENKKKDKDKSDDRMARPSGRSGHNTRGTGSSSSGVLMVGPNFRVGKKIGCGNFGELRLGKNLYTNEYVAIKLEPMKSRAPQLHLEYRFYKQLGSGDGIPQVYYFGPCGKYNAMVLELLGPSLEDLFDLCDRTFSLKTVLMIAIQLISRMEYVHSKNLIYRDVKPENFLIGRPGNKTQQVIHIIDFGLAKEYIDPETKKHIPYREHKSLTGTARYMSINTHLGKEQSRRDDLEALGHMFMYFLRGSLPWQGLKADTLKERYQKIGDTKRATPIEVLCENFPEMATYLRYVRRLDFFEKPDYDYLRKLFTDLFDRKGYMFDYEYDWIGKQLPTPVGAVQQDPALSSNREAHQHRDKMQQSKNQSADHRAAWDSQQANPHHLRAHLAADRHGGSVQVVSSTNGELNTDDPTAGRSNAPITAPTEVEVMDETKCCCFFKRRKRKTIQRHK

Test [5] deals with Calcium/calmodulin-dependent protein kinase type IV (Homo sapiens) (UniProt Q16566). Kind of test: Inhibition of CAMK4 (unknown origin) assessed as remaining activity at 1 uM by Kinome scan method relative to control. In a few lines:
as §1

The target of test [6] is Non-receptor tyrosine-protein kinase TNK1 (Homo sapiens) (UniProt Q13470). Kind of test: Inhibition of TNK1 (unknown origin) assessed as remaining activity at 1 uM by Kinome scan method relative to control.
Sequence of Non-receptor tyrosine-protein kinase TNK1 (Homo sapiens) (Q13470 whole entry): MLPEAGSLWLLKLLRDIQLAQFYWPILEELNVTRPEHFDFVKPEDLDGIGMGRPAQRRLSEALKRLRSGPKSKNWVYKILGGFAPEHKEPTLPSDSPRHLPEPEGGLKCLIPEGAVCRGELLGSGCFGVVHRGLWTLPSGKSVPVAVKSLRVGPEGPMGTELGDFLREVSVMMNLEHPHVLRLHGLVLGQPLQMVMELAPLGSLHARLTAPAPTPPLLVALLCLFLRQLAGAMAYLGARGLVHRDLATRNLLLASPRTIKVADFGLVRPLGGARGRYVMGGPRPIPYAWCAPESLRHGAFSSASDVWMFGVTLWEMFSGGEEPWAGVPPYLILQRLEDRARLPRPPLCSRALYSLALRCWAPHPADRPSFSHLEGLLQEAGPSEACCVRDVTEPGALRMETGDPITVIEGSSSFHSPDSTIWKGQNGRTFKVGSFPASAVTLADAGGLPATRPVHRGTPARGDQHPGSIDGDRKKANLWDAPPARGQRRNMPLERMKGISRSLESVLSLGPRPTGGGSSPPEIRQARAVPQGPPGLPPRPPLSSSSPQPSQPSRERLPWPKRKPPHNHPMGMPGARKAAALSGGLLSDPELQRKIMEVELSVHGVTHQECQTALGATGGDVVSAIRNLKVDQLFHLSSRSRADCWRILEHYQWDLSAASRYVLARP
For test [7], the target named is Mitogen-activated protein kinase 15 (Homo sapiens) (UniProt Q8TD08). Nature of the test: Inhibition of ERK8 (unknown origin) assessed as remaining activity at 1 uM by Kinome scan method relative to control.
Sequence of Mitogen-activated protein kinase 15 (Homo sapiens) (Q8TD08 whole entry, canonical isoform): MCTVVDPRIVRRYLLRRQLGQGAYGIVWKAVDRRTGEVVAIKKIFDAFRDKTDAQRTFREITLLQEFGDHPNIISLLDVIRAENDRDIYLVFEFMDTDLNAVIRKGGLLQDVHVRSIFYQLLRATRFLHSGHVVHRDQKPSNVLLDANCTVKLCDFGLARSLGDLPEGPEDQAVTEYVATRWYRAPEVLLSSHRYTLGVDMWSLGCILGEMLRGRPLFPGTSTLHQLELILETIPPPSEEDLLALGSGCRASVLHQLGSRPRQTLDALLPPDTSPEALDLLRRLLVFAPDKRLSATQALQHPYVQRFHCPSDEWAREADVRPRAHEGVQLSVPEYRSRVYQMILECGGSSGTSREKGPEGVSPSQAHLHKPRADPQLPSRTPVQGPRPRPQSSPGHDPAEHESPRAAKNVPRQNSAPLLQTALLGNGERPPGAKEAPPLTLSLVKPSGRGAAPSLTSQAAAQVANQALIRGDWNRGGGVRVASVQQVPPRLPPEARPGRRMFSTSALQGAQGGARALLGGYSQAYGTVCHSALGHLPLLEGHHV
The target of test [8] is Phosphorylase b kinase gamma catalytic chain, liver/testis isoform (Homo sapiens) (UniProt P15735). Nature of the test: Inhibition of PHKG2 (unknown origin) assessed as remaining activity at 1 uM by Kinome scan method relative to control.
Sequence of Phosphorylase b kinase gamma catalytic chain, liver/testis isoform (Homo sapiens) (P15735 whole entry, canonical isoform): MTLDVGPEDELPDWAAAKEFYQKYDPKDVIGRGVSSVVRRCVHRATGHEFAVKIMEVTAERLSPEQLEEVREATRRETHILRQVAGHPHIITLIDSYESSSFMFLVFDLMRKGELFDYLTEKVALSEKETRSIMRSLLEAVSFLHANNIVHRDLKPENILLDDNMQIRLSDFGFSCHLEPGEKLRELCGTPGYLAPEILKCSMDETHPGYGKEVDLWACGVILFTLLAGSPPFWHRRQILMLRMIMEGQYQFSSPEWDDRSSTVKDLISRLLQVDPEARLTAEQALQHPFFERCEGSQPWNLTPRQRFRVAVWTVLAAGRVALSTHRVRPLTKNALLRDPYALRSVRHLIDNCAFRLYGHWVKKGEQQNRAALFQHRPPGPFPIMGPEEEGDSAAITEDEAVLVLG
Test [9] addresses Tyrosine-protein kinase ABL1 (Homo sapiens, UniProt P00519, M351T). Nature of the test: Inhibition of phosphorylated ABL1 M351T mutant (unknown origin) in presence of ATP by enzymatic assay.

Molecules are shown by their SMILES. pIC50: −log10 of the molar value.

Sequence of Serine/threonine-protein kinase PAK 4 (Homo sapiens) (O96013 whole entry, looked up, canonical isoform): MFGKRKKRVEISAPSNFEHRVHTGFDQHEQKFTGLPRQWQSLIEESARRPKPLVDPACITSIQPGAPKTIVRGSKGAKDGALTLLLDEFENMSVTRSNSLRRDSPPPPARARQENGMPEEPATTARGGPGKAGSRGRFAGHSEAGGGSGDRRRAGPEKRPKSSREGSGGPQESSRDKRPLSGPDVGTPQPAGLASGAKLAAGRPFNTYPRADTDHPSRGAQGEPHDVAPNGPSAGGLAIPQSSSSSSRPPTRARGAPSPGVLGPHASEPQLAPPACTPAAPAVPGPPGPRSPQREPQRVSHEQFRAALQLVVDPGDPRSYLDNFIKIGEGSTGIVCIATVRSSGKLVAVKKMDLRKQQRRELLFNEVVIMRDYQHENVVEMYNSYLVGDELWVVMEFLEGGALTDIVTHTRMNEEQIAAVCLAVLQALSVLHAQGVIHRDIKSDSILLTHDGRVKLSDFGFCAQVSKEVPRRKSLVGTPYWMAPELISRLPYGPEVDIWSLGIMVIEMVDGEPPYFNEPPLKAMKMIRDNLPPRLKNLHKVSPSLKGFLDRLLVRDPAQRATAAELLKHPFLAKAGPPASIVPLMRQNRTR
Sequence of Tyrosine-protein kinase Lyn (Homo sapiens) (P07948 2-512 limits assumed): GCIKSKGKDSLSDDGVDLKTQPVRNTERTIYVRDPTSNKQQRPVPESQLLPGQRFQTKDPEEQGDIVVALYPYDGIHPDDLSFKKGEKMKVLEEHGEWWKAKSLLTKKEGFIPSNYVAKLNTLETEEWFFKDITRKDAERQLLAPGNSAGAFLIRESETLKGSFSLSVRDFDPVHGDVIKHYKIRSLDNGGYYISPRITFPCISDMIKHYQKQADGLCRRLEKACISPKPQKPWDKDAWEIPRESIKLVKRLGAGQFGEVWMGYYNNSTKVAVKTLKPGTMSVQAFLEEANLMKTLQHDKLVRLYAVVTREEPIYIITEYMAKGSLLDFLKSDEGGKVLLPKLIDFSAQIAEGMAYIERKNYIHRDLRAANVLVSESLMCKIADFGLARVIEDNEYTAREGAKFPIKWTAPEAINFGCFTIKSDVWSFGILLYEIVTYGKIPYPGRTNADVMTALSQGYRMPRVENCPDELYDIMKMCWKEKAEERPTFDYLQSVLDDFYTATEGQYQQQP
Sequence of Calcium/calmodulin-dependent protein kinase type IV (Homo sapiens) (Q16566 whole entry): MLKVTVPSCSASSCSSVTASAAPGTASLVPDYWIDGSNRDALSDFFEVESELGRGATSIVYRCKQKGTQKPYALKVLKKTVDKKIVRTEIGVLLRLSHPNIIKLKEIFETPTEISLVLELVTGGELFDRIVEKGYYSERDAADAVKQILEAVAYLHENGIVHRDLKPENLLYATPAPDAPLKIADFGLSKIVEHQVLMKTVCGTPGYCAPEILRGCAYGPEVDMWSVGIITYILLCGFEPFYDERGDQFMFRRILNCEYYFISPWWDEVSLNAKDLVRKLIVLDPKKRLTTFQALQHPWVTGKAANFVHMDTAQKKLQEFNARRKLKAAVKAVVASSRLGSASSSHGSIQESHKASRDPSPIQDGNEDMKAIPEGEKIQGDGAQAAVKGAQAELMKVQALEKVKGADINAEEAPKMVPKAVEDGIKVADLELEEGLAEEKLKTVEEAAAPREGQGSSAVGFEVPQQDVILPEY
Sequence of Mitogen-activated protein kinase kinase kinase 10 (Homo sapiens) (Q02779 whole entry, looked up): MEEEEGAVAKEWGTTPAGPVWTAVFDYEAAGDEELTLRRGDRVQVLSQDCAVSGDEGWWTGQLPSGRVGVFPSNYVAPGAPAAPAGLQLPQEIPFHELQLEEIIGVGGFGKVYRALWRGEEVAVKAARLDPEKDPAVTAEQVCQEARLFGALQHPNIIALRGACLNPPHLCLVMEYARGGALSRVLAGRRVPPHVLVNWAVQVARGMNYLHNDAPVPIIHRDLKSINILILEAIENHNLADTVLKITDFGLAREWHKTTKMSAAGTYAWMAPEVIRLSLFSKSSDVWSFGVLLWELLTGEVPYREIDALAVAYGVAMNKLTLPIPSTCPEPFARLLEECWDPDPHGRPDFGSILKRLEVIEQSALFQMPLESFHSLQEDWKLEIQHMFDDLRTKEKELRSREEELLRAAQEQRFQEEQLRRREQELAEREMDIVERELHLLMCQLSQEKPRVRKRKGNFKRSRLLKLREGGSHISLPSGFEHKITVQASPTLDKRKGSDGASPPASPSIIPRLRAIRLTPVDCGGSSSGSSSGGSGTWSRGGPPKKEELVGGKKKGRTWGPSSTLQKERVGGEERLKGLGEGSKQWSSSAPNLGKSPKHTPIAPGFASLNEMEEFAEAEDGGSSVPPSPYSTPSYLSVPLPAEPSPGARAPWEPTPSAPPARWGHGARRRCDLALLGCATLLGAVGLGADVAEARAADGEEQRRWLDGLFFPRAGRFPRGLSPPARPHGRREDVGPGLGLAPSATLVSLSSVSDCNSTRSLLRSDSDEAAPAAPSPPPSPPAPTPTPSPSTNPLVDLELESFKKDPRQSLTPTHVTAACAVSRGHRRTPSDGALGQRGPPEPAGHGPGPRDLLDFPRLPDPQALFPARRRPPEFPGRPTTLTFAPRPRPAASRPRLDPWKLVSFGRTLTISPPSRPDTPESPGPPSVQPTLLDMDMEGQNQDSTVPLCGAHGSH

The pIC50 is the IC50 on a negative log10 scale, so that one unit is a factor of ten. In the case of `CN1C(=O)c2sccc2N(C)c2nc(Nc3ccc(S(N)(=O)=O)cc3)ncc21`, the Activity in test [1] came out at 100%; in test [2], 77%; in test [3], 86%; in [4], 72%; in test [5], 100%; in test [6], 69%. The Activity worked out at 79% in [7] and 100% in test [8]. In addition, the pIC50 in test [9] was 7.75.

The record behind these values is ChEMBL document CHEMBL5705905, “Pharmacological targeting of kinases MST1 and MST2 augments tissue repair and regeneration” (Sci Transl Med, 2016).
